{"data": "Assay results gathered from unrelated publications", "cell line": "HEL", "read-out": "cell growth or viability", "note": "Lines come from different studies, so protocols differ."}
{"SMILES": "CC(C)CNC(=O)[C@H](C)NC(=O)[C@@]1(Cc2ccccc2)CCN1C(=O)OCc1ccccc1", "time": "72 h", "CC50": "> 100 µM"}
{"SMILES": "CCOP(=O)(OCC)[C@H]1C[C@@H](Cn2c(=O)n(C(=O)c3ccccc3)c(=O)c3ccccc32)ON1C", "CC50": "> 100 µM"}
{"SMILES": "O=c1[nH]c(=O)c2ncn(CC(CO)OCP(=O)(O)O)c2[nH]1 (racemic)", "time": "72 h", "CC50": "≥ 300 µM"}
{"SMILES": "CCOP(=O)(OCC)[C@@H]1C[C@@H](n2cc(Cn3ccc(NC(C)=O)nc3=O)nn2)ON1C (racemic)", "time": "72 h", "CC50": "> 100 µM"}
{"SMILES": "CCCCCCCCCCCCCCCCOCCCOP(=O)(O)COCCn1cnc2c(=O)[nH]c(=O)[nH]c21", "time": "72 h", "CC50": "10 µM"}
{"SMILES": "CCOP(=O)(OCC)[C@@H]1C[C@@H](n2cc(Cn3ccc(=O)[nH]c3=O)nn2)ON1C (racemic)", "time": "72 h", "CC50": "> 100 µM"}
{"SMILES": "C[C@H](NC(=O)[C@@]1(Cc2ccccc2)CCN1C(=O)OCc1ccccc1)C(=O)N(C)C", "time": "72 h", "CC50": "> 100 µM"}
{"SMILES": "CCOP(=O)(OCC)[C@@H]1C[C@H](n2cc(-c3nccn3C)nn2)ON1C", "time": "72 h", "CC50": "> 100 µM"}
{"SMILES": "Nc1nc2c(ncn2COCCO)c(=O)[nH]1", "CC50": "440 µM"}
{"SMILES": "C[C@H](NC(=O)[C@]1(Cc2ccccc2)CCN1C(=O)OCc1ccccc1)C(=O)NCc1ccccc1", "time": "72 h", "CC50": "42 µM"}
